# Source: PubChem (Broad Institute)
# In the library only some 2.5% were active in any assay of this set; here they are far more common.
# N-glyco inh: increase of ERlucT glycosylation luciferase signal, primary screen, N-linked glycosylation inhibitor project, D54 ERlucT cells, luminescence, set 2 | reporter increase, % at 12.5 µM | D54 ERlucT glycosylation luciferase reporter, 24 h; percent of 100 nM tunicamycin response | actives 0.23% (n = 360,000) | AID 588692, 2011;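 active = mean luciferase reporter signal, scaled so untreated is 0 and the glycosylation-blocking control 100, at or above a set limit in every replicate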;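 also: luciferase carries N-glycosylation sites so blocking glycosylation raises the light; 0% = median of neutral control wells and 100% = median of 100 nM tunicamycin wells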
# MLL AF4-AF9 inh: inhibitors of AF4 peptide binding to AF9, primary screen, biochemical, AlphaScreen, biotin-AF4 peptide, FLAG-AF9, single point | AID 651704, 2012 | inhibition, % at 10 µM | Protein AF-9 (Homo sapiens), P42568 | actives 0.47% (n = 350,000);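 active = every replicate reaching a set inhibition limit, whatever the replicate mean, cut at about 25% in these data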;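 also: 0% = plate neutral control median and 100% = total signal loss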
# Target sequence (P42568 whole entry, looked up): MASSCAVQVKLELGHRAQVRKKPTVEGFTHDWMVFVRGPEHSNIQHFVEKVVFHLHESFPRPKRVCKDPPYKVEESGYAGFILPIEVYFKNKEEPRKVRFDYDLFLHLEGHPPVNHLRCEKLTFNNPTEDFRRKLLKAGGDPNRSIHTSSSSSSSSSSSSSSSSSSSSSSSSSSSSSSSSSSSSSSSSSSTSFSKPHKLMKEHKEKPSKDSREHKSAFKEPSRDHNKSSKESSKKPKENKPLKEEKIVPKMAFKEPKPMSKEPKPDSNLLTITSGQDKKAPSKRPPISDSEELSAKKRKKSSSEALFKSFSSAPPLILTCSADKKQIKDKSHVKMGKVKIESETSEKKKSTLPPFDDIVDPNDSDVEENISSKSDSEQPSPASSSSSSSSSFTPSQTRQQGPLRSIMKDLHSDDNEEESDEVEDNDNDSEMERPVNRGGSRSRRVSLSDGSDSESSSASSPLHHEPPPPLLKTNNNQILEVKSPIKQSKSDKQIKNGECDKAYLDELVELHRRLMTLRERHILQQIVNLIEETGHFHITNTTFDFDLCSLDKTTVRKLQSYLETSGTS
# FN deposition inh: inhibitors of fibronectin matrix deposition, primary screen, AH1F cells, Alexa488-fibronectin fluorescence, plate reader | AH1F fibroblasts, overnight | inhibition, % at 12.6 µM | actives 0.086% (n = 350,000) | AID 743247, 2014;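 active = mean inhibition across replicates of 30% or more, regardless of how many single replicates reach that level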;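 also: positive control wells lacked labelled fibronectin entirely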
#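 Assay system: AH1F fibroblasts / Quantity: 10000 cells per well / Medium: DMEM plus 2% serum, read in PBS / Reagent: labelled fibronectin 24 nM / Dosing: single dose, pinned / Times: 1 h cell attachment, overnight exposure to compound and label / Signal: fluorescence, ex 485 nm, em 525 nm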
# EWS-Fli block: EWS/Fli-driven NR0B1 reporter inhibitors, primary screen, A673 cells, NR0B1 luciferase, luminescence, MLPCN library | AID 651661, 2012 | inhibition, % at 12.6 µM | actives 0.67% (n = 350,000) | viability-normalised;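 active = mean inhibition of at least 50% after viability correction, with every replicate also passing that limit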;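 also: firefly luciferase signal divided by Alamar Blue viability fluorescence both relative to DMSO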
# Env fusion inh: inhibitors of HIV-1 Env-driven cell-cell fusion, primary screen, HeLa-JRFL effector, CEM21 target cells, luciferase; inhibition, % at 12.3 µM; actives 1.1% (n = 360,000); AID 651610, 2012;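 active = mean replicate inhibition score of at least 50 and every replicate individually at or above 50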;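 also: 0% = plate neutral controls and 100% = maraviroc near 300 nM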
# PAX8 inh HTS: inhibitors of PAX8-driven TPO luciferase reporter, primary screen, RMG-I cells, single concentration; SteadyGlo, 24 h; inhibition, % at 12.6 µM; actives 1.2% (n = 360,000); AID 652154, 2013;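 active = mean replicate inhibition at least 60% with every replicate also reaching 60%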;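 also: luciferase light reporting Pax8 driven TPO promoter activity; plate controls were median of neutral control wells for no effect and mitoxantrone controls for full effect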
# Numbers without * were called inactive; u = inconclusive; x = not tested or not shown; ! = a repeat was not active; [ ] = dose if it differs, or a comment.
SMILES,N-glyco inh,MLL AF4-AF9 inh,FN deposition inh,EWS-Fli block,Env fusion inh,PAX8 inh HTS
C[C@@H]1CN([C@H](C)CO)C(=O)c2cc(C#Cc3ccccc3F)cnc2O[C@H]1CN(C)C(=O)C1CCOCC1,x,-1,2,1,-2[16.7 µM],-11
C[C@@H]1CN([C@@H](C)CO)C(=O)c2cccc(NS(=O)(=O)c3cccs3)c2O[C@@H]1CN(C)Cc1ccc(C(F)(F)F)cc1,x,2,x,6,68*[16.7 µM],1
O=C(C[C@@H]1CC[C@@H]2[C@H](COC[C@H](O)CN2S(=O)(=O)c2ccc(Oc3ccccc3)cc2)O1)Nc1ccccc1,x,0,7,x,x,x
Cc1cccc(S(=O)(=O)N2C[C@@H]3N[C@H](C2)C3c2ccc(-c3ccncc3)cc2)c1 (stereo partly drawn),x,-5,8,57*!,x,-8
COC(=O)c1ccc(Oc2nc(Nc3ccc(C)c(C)c3)nc(N(C)C)n2)cc1,2,x,-7,x,65*,x
Cc1noc(C)c1NC(=O)Nc1ccc2c(c1)C(=O)N([C@@H](C)CO)C[C@@H](C)[C@@H](CN(C)S(=O)(=O)c1c(C)noc1C)OCCCC[C@@H](C)O2,x,-6,x,-16,-66[16.7 µM],4
C[C@H]1CCCCO[C@@H](CN(C)S(=O)(=O)c2cccs2)[C@@H](C)CN([C@@H](C)CO)C(=O)c2cc(NC(=O)NC3CCCCC3)ccc2O1,x,x,x,23,40[16.7 µM],97*
C[C@H](CO)N1C[C@H](C)[C@@H](CN(C)Cc2ccc(C(=O)Nc3ccccc3N)cc2)Oc2ccc(NC(=O)Nc3ccc(F)cc3)cc2C1=O,x,0,-2,6,9[16.7 µM],x
Cc1ccc(S(=O)(=O)N(C)C[C@@H]2Oc3ccc(NC(=O)Nc4cccc5ccccc45)cc3CC(=O)N([C@@H](C)CO)C[C@@H]2C)cc1,x,2,x,4,56*[16.7 µM],x
Cc1c(Cc2ccccc2)sc(NC(=O)/C=C/c2cccc3ccccc23)c1C(N)=O,14,5,-3,60*,-19,5
COC(=O)C1(C(=O)OC)C[C@H](c2ccc(OC)cc2)N(Cc2ccccc2OC)[C@@H]1c1ccccc1,x,-3,x,-12,85*,-10
Cc1noc(C)c1NC(=O)Nc1ccc2c(c1)CC(=O)N([C@@H](C)CO)C[C@@H](C)[C@H](CN(C)C(=O)Nc1ccc(C(F)(F)F)cc1)O2,x,1,x,13,-7[16.7 µM],x
COc1ccc(S(=O)(=O)Nc2cccc(-c3ccc4nncn4n3)c2)cc1,15,u,17,64*,14,41
C/C=C/c1ccc([C@H]2[C@@H](CO)N3C(=O)CN(S(=O)(=O)c4cccc(F)c4)C[C@H]23)cc1,x,1,x,17,x,x
C[C@H](O)C#Cc1ccc2c(c1)O[C@H](CN(C)Cc1ccc(-c3ccccc3)cc1)[C@H](C)CN([C@H](C)CO)S2(=O)=O,x,6,x,12,x,41
O=C(NCc1ccccc1Cl)NCc1ccccc1Cl,0,32*,10,-26,13,-36
COc1cc(/C=C2\COC/C(=C\c3ccc(O)c(OC)c3)C2=O)ccc1O,-12,7,1,77*,-141,53
Cc1cnc2ncc3sccc3c2c1,0,0,x,-2,21,-9
C[C@H](CO)N1C[C@H](C)[C@H](CN(C)Cc2cccnc2)OCc2ccccc2-c2c(n(C)c3ccccc23)C1=O,x,-3,-9,6,59*[16.7 µM],9
CCCNC(=O)C[C@@H]1C[C@H]2c3cc(NC(=O)NC4CCCCC4)ccc3O[C@H]2[C@@H](CO)O1,x,0,-5,-1,10[16.7 µM],1
CO[C@@H]1CN(C)C(=O)c2ccc(NC(C)=O)cc2OC[C@@H](C)N(C(=O)c2ccncc2)C[C@H]1C,x,-1,-5,8,x,x
C[n+]1c2n(c3ccccc31)N=C(c1ccc(-c3ccccc3)cc1)CS2,8,19,-15,43,66*,96*
Cc1ccc(S(=O)(=O)Nc2ccc3c(c2)C(=O)N([C@H](C)CO)C[C@@H](C)[C@@H](CN(C)S(=O)(=O)c2c(C)noc2C)O3)cc1,x,3,x,-11,0[16.7 µM],38
CCO[C@H]1OC(C(=O)N2CCOCC2)=C[C@@H](C2CCCCC2)[C@@H]1CCCO,x,-2,x,-5,-5[16.7 µM],2
COCC(=O)N(C)C[C@@H]1Oc2cc(C#C[C@@H](C)O)ccc2S(=O)(=O)N([C@@H](C)CO)C[C@H]1C,x,-1,8,13,9[16.7 µM],x
COc1ccc([C@@H]2[C@@H]3C(=O)N(C(C)(C)C)C(=O)[C@@H]3[C@]3(Cc4ccc(Cl)cc4)C(=O)N(c4cccc(Br)c4)C(=O)N23)cc1,3,1,-3,0,78*,28
C=C(C)COc1ccc(-c2n[nH]c(C)c2-c2ccc(OC)c(OC)c2)c(O)c1,7,0,4,61*,12,27
